The source made the active and inactive calls. No cut-off for these calls is given here.
Columns and labels:
[1] = Equipotent molar ratio relative to D-AP5 (1.0) on neonatal rat motoneurones; type: functional
Method in brief: (§1)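 Isolated neonatal rat spinal cord in vitro, recording from motoneurones. Antagonist potency is given as an equipotent molar ratio against D-AP5, with D-AP5 set to 1.0.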

[2] = Equipotent molar ratio relative to D-AP5 (1.0) on neonatal rat motoneurones.; inactive; type: functional; method in brief: as §1
[3] = Equipotent molar ratio relative to D-AP5 (1.0) on neonatal rat motoneurones.; type: functional
Mus musculus = experiment: (§2) Tested for anticonvulsant activity following intracerebroventricular administration against sound-induced clonic convulsions in DBA/2 mice.; type: functional
Method in brief: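 Intracerebroventricular dosing in DBA/2 mice at several doses, 7–11 mice per drug. Mice were exposed to sound, and protection against clonic (audiogenic) seizures was scored. Values were derived from dose–response data with 95% confidence limits. Overt behaviour (ataxia) and rectal temperature were also monitored.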

[4] = as §2; type: functional, Mus musculus
Method in brief: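 Intracerebroventricular injection in DBA/2 mice, 7–11 mice per compound, several doses per compound. Read-out is protection against sound-induced (audiogenic) clonic seizures. Values carry 95% confidence limits. Overt behaviour (ataxia) and rectal temperature were also noted.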

Compound	Ratio [3]	further results
N[C@]1(C(=O)O)C[C@@H](CCC(=O)O)C1		Ratio [1]: 7.9
N[C@]1(C(=O)O)C[C@H](CCC(=O)O)C1		Ratio [1]: 1.8
N[C@]1(C(=O)O)C[C@@](C(=O)O)(C2CC2C(=O)O)C1 (some centres undefined)		Ratio [2]: inactive
NC1(C(=O)O)CC([C@H](O)CP(=O)(O)O)C1 (some centres undefined)	1	
O=C(O)C1CN(CCCP(=O)(O)O)CCN1 (racemic)	0.2	
N[C@]1(C(=O)O)C[C@H](CCP(=O)(O)O)C1	0.32	
NC1(C(=O)O)CC([C@@H](O)CP(=O)(O)O)C1 (some centres undefined)	0.39	
N[C@]1(C(=O)O)C[C@H](C(=O)CP(=O)(O)O)C1	0.33	
N[C@@H](CCCP(=O)(O)O)C(=O)O		Ratio [1]: 1
N[C@]1(C(=O)O)C[C@@H](CCP(=O)(O)O)C1	1.1	
N[C@]1(C(=O)O)C[C@@H](C(=O)CP(=O)(O)O)C1	4.2	
N[C@]1(C(=O)O)C[C@](C(=O)O)(C2CC2C(=O)O)C1 (some centres undefined)	0.28	ED50 (Mus musculus): 0.089 µg; ED50 [4]: 0.36 nmol
